pIC50: −log10 of the molar value.
Tests used:
Assay type in all cases: functional, cell-based; call rule not given here
MCF7 [1] = assay: Cytotoxicity against human MCF7 cells by MTT assay
Summary of the method: (§1)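 MCF-7 time-course MTT. Cells seeded at 5 × 10^3/well and exposed to 1–50 μM compound. Percentage cytotoxicity and IC50 determined at 24, 48 and 72 h of drug incubation. MTT read-out at 540 nm after formazan solubilization in DMSO.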

MCF7 [2] = assay: Cytotoxicity against human MCF7 cells after 48 hrs by MTT assay; conditions: MCF7, 48 h; summary of the method: as §1
MCF7 [3] = assay: Cytotoxicity against human MCF7 cells after 72 hrs by MTT assay; conditions: MCF7, 72 h; summary of the method: as §1
[4] = Cytotoxicity against mouse EAC after 24 hrs by MTT assay; conditions: Ehrlich
Summary of the method: (§2)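 Standard MTT, 24 h exposure. Cells plated at 10^4/well and allowed 24 h to attach, then exposed to 1–100 μM compound (dissolved in 0.1% DMSO, diluted in medium; vehicle controls 0.1% DMSO). MTT 1 mg/ml for 4 h at 37 °C, formazan dissolved in DMSO, absorbance read at 540 nm. IC50 taken as concentration giving 50% growth inhibition; triplicate.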

MCF7 [5] = assay: Cytotoxicity against human MCF7 cells after 24 hrs by MTT assay; summary of the method: as §2
HeLa = assay: Cytotoxicity against human HeLa cells after 24 hrs by MTT assay; summary of the method: as §2
MCF7 [6] = assay: DNA damaging activity in human MCF7 cells assessed as increase in tail moment after 24 hrs by alkaline comet assay
Summary of the method: (§3)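 Alkaline comet assay in MCF-7 after 24 h exposure to 5–50 μM. About 20,000 cells embedded in 0.75% low-melt agarose over a 1.5% agarose layer. Alkaline unwinding 1 h, then electrophoresis at pH 13 for 20 min, 16 V. Ethidium bromide staining; ~50 cells scored per slide, two slides per concentration; means ± SEM.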

MCF7 [7] = assay: DNA damaging activity in human MCF7 cells assessed as elongated tail length after 24 hrs by alkaline comet assay; summary of the method: as §3
MCF7 [8] = assay: DNA damaging activity in human MCF7 cells assessed as olive tail moment after 24 hrs by alkaline comet assay; summary of the method: as §3
MCF7 [9] = assay: DNA damaging activity in human MCF7 cells assessed as tail DNA content after 24 hrs by alkaline comet assay; summary of the method: as §3

| Structure (SMILES) | pIC50 [4] | IC50 (MCF7 [5]) | pIC50 (HeLa) | further results |
| --- | --- | --- | --- | --- |
| CCCCCC[C@@H](C)Nc1nc2cc(Cl)c(F)cc2s1 | 4.61 | Dose-dependent effect | 4.32 | IC50 (MCF7 [1]; TDE = time-dependent effect): tde; pIC50 (MCF7 [2]): 4.60; pIC50 (MCF7 [3]): 4.82 |
| CC(Nc1nc2cc(Cl)c(F)cc2s1)c1ccccc1 (single isomer, unassigned) | 4.44 | Dose-dependent effect | 4.23 |  |
| Fc1cc2sc(N[C@@H]3CCCC[C@@H]3OCc3ccccc3)nc2cc1Cl | 4.69 | Dose-dependent effect | 4.22 |  |
| Fc1ccc(NC(=S)NC2CCCCC2OCc2ccccc2)cc1Cl (stereo not drawn) | 4.97 | Dose-dependent effect | 4.47 | IC50 (MCF7 [1]; TDE = time-dependent effect): tde; pIC50 (MCF7 [2]): 4.89; pIC50 (MCF7 [3]): 5.06 |
| CC(Nc1nc2cc(Cl)c(F)cc2s1)C1CCCCC1 (single isomer, unassigned) | 4.53 | Dose-dependent effect | 4.14 |  |
| CC[C@@H](NC(=S)Nc1ccc(F)c(Cl)c1)c1ccccc1 | 4.10 | Dose-dependent effect |  |  |
| C[C@@H](Nc1nc2cc(Cl)c(F)cc2s1)c1ccc(Cl)cc1 | 4.59 | Dose-dependent effect | 4.16 |  |
| C[C@@H](NC(=S)Nc1ccc(F)c(Cl)c1)c1ccc(F)cc1 | 4.52 | Dose-dependent effect | 4.15 |  |
| COc1ccc([C@@H](C)NC(=S)Nc2ccc(F)c(Cl)c2)cc1 | 4.34 | Dose-dependent effect | 4.11 |  |
| C[C@@H](NC(=S)Nc1ccc(F)c(Cl)c1)c1ccccc1 | 4.63 | Dose-dependent effect | 4.18 |  |
| CC(Nc1nc2cc(Cl)c(F)cc2s1)c1ccc(F)cc1 (single isomer, unassigned) | 4.45 | Dose-dependent effect | 4.21 |  |
| CCC(Nc1nc2cc(Cl)c(F)cc2s1)c1ccccc1 (single isomer, unassigned) | 4.49 | Dose-dependent effect | 4.27 |  |
| COc1ccc(C(C)Nc2nc3cc(Cl)c(F)cc3s2)cc1 (single isomer, unassigned) | 4.12 | Dose-dependent effect |  |  |
| CCCCCC[C@@H](C)NC(=S)Nc1ccc(F)c(Cl)c1 | 4.59 | Dose-dependent effect | 4.31 |  |
| COc1cccc2c1C(=O)c1c(O)c3c(c(O)c1C2=O)C[C@@](O)(C(=O)CO)C[C@@H]3O[C@H]1C[C@H](N)[C@H](O)[C@H](C)O1 [DOXORUBICIN] | 5.38 | Dose-dependent effect |  |  |
| C[C@@H](NC(=S)Nc1ccc(F)c(Cl)c1)c1ccc(Cl)cc1 | 4.76 | Dose-dependent effect | 4.37 | IC50 (MCF7 [1]): tde; pIC50 (MCF7 [2]): 4.79; pIC50 (MCF7 [3]): 4.94; Activity (MCF7 [6]): Dose-dependent effect; Activity (MCF7 [7]): Dose-dependent effect; Activity (MCF7 [8]): Dose-dependent effect; Activity (MCF7 [9]): Dose-dependent effect |

— ChEMBL document CHEMBL1152486, “Synthesis and antitumor activity of optically active thiourea and their 2-aminobenzothiazole derivatives: a novel class of anticancer agents” (Eur J Med Chem, 2009)
